Active and inactive are the calls of the source. The rule behind the calls is not given here.
Assays:
[1] = tested on: IGROV-1; assay: Growth inhibition of human IGROV1 cells at 10 uM relative to control; format: functional; conditions: read-out: GI
In short: (§1)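 Each cell line in a 60-line human tumour panel exposed to one 10 μM concentration. Growth inhibition percentage computed as 100 minus the percentage activity relative to control.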

[2] = tested on: MDA-MB-435; assay: Growth inhibition of human MDA-MB-435 cells at 10 uM relative to control; format: functional; conditions: read-out: GI; in short: as §1
[3] = tested on: OVCAR-4; assay: Growth inhibition of human OVCAR4 cells at 10 uM relative to control; format: functional; conditions: read-out: GI; in short: as §1
[4] = tested on: KM12; assay: Growth inhibition of human KM12 cells at 10 uM relative to control; format: functional; conditions: read-out: GI; in short: as §1
[5] = tested on: SK-MEL-28; assay: Growth inhibition of human SK-MEL-28 cells at 10 uM relative to control; format: functional; conditions: read-out: GI; in short: as §1
[6] = tested on: K562; assay: Growth inhibition of human K562 cells at 10 uM relative to control; format: functional; conditions: read-out: GI; in short: as §1
[7] = tested on: NCI-H460; assay: Growth inhibition of human NCI-H460 cells at 10 uM relative to control; format: functional; conditions: read-out: GI; in short: as §1
[8] = tested on: SF-268; assay: Growth inhibition of human SF268 cells at 10 uM relative to control; format: functional; conditions: read-out: GI; in short: as §1
[9] = tested on: HCC 2998; assay: Growth inhibition of human HCC2998 cells at 10 uM relative to control; format: functional; conditions: read-out: GI; in short: as §1
[10] = tested on: SW-620; assay: Growth inhibition of human SW620 cells at 10 uM relative to control; format: functional; conditions: read-out: GI
In short: (§2)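 Single-dose screen across the 60-cell-line human tumor panel at 10 μM. Growth inhibition is reported as a percentage, taken as 100 minus the % growth relative to untreated control.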

[11] = tested on: M14; assay: Growth inhibition of human M14 cells at 10 uM relative to control; format: functional; conditions: read-out: GI; in short: as §1
[12] = tested on: NCI-H226; assay: Growth inhibition of human NCI-H226 cells at 10 uM relative to control; format: functional; conditions: read-out: GI; in short: as §1
[13] = tested on: RXF 393; assay: Growth inhibition of human RXF393 cells at 10 uM relative to control; format: functional; conditions: read-out: GI; in short: as §1
[14] = tested on: OVCAR-8; assay: Growth inhibition of human OVCAR8 cells at 10 uM relative to control; format: functional; conditions: read-out: GI; in short: as §1
[15] = tested on: HOP-62; assay: Growth inhibition of human HOP62 cells at 10 uM relative to control; format: functional; conditions: read-out: GI; in short: as §1
[16] = tested on: SNB-19; assay: Growth inhibition of human SNB19 cells at 10 uM relative to control; format: functional; conditions: read-out: GI; in short: as §2
[17] = Growth inhibition of human Hs 578T cells at 10 uM relative to control; format: functional; conditions: read-out: GI; in short: as §1
[18] = Growth inhibition of human 786-O cells at 10 uM relative to control; format: functional; conditions: 786-0, read-out: GI; in short: as §1
[19] = tested on: UACC-257; assay: Growth inhibition of human UACC257 cells at 10 uM relative to control; format: functional; conditions: read-out: GI; in short: as §2
[20] = tested on: NCI-H23; assay: Growth inhibition of human NCI-H23 cells at 10 uM relative to control; format: functional; conditions: read-out: GI; in short: as §1
[21] = tested on: ACHN; assay: Growth inhibition of human ACHN cells at 10 uM relative to control; format: functional; conditions: read-out: GI; in short: as §1
[22] = tested on: NCI-H322M; assay: Growth inhibition of human NCI-H322M cells at 10 uM relative to control; format: functional; conditions: read-out: GI; in short: as §1
[23] = tested on: Mus musculus; assay: Anticonvulsant activity in mouse assessed as protection against strychnine-induced seizure at 1 mmol/kg, ip administered 30 min prior to strychnine-challenge measured after 60 mins relative to control; format: functional
[24] = tested on: DU-145; assay: Growth inhibition of human DU145 cells at 10 uM relative to control; format: functional; conditions: read-out: GI; in short: as §1
[25] = tested on: OVCAR-3; assay: Growth inhibition of human OVCAR3 cells at 10 uM relative to control; format: functional; conditions: read-out: GI; in short: as §1
[26] = tested on: SK-OV-3; assay: Growth inhibition of human SKOV3 cells at 10 uM relative to control; format: functional; conditions: read-out: GI; in short: as §1
[27] = tested on: CAKI-1; assay: Growth inhibition of human CAKI-1 cells at 10 uM relative to control; format: functional; conditions: read-out: GI; in short: as §1
[28] = tested on: CCRF-CEM; assay: Growth inhibition of human CCRF-CEM cells at 10 uM relative to control; format: functional; conditions: read-out: GI; in short: as §1
[29] = tested on: OVCAR-5; assay: Growth inhibition of human OVCAR5 cells at 10 uM relative to control; format: functional; conditions: read-out: GI; in short: as §1
[30] = tested on: A549; assay: Growth inhibition of human A549 cells at 10 uM relative to control; format: functional; conditions: read-out: GI; in short: as §1
[31] = tested on: COLO 205; assay: Growth inhibition of human COLO205 cells at 10 uM relative to control; format: functional, cell-based; in short: as §1
[32] = tested on: Mus musculus; assay: Anticonvulsant activity in mouse assessed as protection against maximal electroshock-induced seizure at 1 mmol/kg, ip administered 30 min prior to maximal electroshock-challenge measured after 60 mins relative to control; format: functional
[33] = tested on: LOX IMVI; assay: Growth inhibition of human LOXIMVI cells at 10 uM relative to control; format: functional; conditions: read-out: GI; in short: as §1
[34] = tested on: U-251; assay: Growth inhibition of human U251 cells at 10 uM relative to control; format: functional; conditions: read-out: GI; in short: as §2
[35] = tested on: SNB-75; assay: Growth inhibition of human SNB75 cells at 10 uM relative to control; format: functional; conditions: read-out: GI; in short: as §2
[36] = tested on: NCI/ADR-RES; assay: Growth inhibition of human NCI/ADR-RES cells at 10 uM relative to control; format: functional; conditions: read-out: GI; in short: as §1
[37] = tested on: Malme-3M; assay: Growth inhibition of human MALME-3M cells at 10 uM relative to control; format: functional; conditions: read-out: GI; in short: as §1
[38] = tested on: SR; assay: Growth inhibition of human SR cells at 10 uM relative to control; format: functional; conditions: read-out: GI; in short: as §2
[39] = tested on: UO-31; assay: Growth inhibition of human UO31 cells at 10 uM relative to control; format: functional; conditions: read-out: GI; in short: as §2
[40] = tested on: RPMI-8226; assay: Growth inhibition of human RPMI8226 cells at 10 uM relative to control; format: functional; conditions: read-out: GI; in short: as §1
[41] = tested on: MDA-MB-231; assay: Growth inhibition of human MDA-MB-231 cells at 10 uM relative to control; format: functional; conditions: read-out: GI; in short: as §1
[42] = tested on: T47D; assay: Growth inhibition of human T47D cells at 10 uM relative to control; format: functional; conditions: read-out: GI; in short: as §2
[43] = tested on: SF-295; assay: Growth inhibition of human SF295 cells at 10 uM relative to control; format: functional; conditions: read-out: GI; in short: as §1
[44] = tested on: SK-MEL-5; assay: Growth inhibition of human SK-MEL-5 cells at 10 uM relative to control; format: functional; conditions: read-out: GI; in short: as §1
[45] = tested on: HCT-116; assay: Growth inhibition of human HCT116 cells at 10 uM relative to control; format: functional; conditions: read-out: GI; in short: as §1
[46] = tested on: EKVX; assay: Growth inhibition of human EKVX cells at 10 uM relative to control; format: functional; conditions: read-out: GI; in short: as §1
[47] = tested on: SF-539; assay: Growth inhibition of human SF539 cells at 10 uM relative to control; format: functional; conditions: read-out: GI; in short: as §1
[48] = tested on: Mus musculus; assay: Anticonvulsant activity in mouse assessed as protection against pentylenetetrazol-induced seizure at 1 mmol/kg, ip administered 30 min prior to pentylenetetrazol-challenge measured after 60 mins relative to control; format: functional
[49] = tested on: A498; assay: Growth inhibition of human A498 cells at 10 uM relative to control; format: functional; conditions: read-out: GI; in short: as §1
[50] = tested on: HT-29; assay: Growth inhibition of human HT-29 cells at 10 uM relative to control; format: functional; conditions: read-out: GI; in short: as §1
[51] = tested on: MCF7; assay: Growth inhibition of human MCF7 cells at 10 uM relative to control; format: functional; conditions: read-out: GI; in short: as §1
[52] = tested on: PC-3; assay: Growth inhibition of human PC3 cells at 10 uM relative to control; format: functional; conditions: read-out: GI; in short: as §1
[53] = tested on: HCT-15; assay: Growth inhibition of human HCT15 cells at 10 uM relative to control; format: functional; conditions: read-out: GI; in short: as §1
[54] = tested on: MOLT-4; assay: Growth inhibition of human MOLT4 cells at 10 uM relative to control; format: functional; conditions: read-out: GI; in short: as §1
[55] = tested on: SN12C; assay: Growth inhibition of human SN12C cells at 10 uM relative to control; format: functional; conditions: read-out: GI; in short: as §2
[56] = tested on: HL-60(TB); assay: Growth inhibition of human HL-60(TB) cells at 10 uM relative to control; format: functional; conditions: read-out: GI
In short: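 Single-dose screen at 10 μM across the 60-cell-line tumour panel. Percent growth inhibition = 100 minus percent growth activity relative to untreated control.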

[57] = tested on: UACC-62; assay: Growth inhibition of human UACC62 cells at 10 uM relative to control; format: functional; conditions: read-out: GI; in short: as §2

## Cc1ccccc1-n1c(C)nc2cc(NC(=O)c3ccc(Cl)cc3)ccc2c1=O
[1]
  inhibition of growth at 10 µM: 21.4%
[2]
  inhibition of growth at 10 µM: 56.4%
[3]
  inhibition of growth at 10 µM: 69.9%
[4]
  inhibition of growth at 10 µM: 24.4%
[5]
  inhibition of growth at 10 µM: 20.4%
[6]
  inhibition of growth at 10 µM: 44.2%
[7]
  inhibition of growth at 10 µM: 27.5%
[8]
  inhibition of growth at 10 µM: 32.3%
[9]
  inhibition of growth at 10 µM: 19.1%
[10]
  inhibition of growth at 10 µM: 14%
[11]
  inhibition of growth at 10 µM: 32.3%
[12]
  inhibition of growth at 10 µM: 12%
[13]
  inhibition of growth at 10 µM: 23.2%
[14]
  inhibition of growth at 10 µM: 16%
[15]
  inhibition of growth at 10 µM: 3%
[16]
  inhibition of growth at 10 µM: 24.2%
[17]
  inhibition of growth at 10 µM: 17.9%
[18]
  inhibition of growth at 10 µM: 32.4%
[19]
  inhibition of growth at 10 µM: 40.3%
[20]
  inhibition of growth at 10 µM: 35.7%
[21]
  inhibition of growth at 10 µM: 52%
[22]
  inhibition of growth at 10 µM: 6%
[23]
  Activity: 0%
[24]
  inhibition of growth at 10 µM: 12.4%
[25]
  inhibition of growth at 10 µM: 41.1%
[26]
  inhibition of growth at 10 µM: 16.8%
[27]
  inhibition of growth at 10 µM: 41.2%
[28]
  inhibition of growth at 10 µM: 47.3%
[29]
  inhibition of growth at 10 µM: 24.1%
[30]
  inhibition of growth at 10 µM: 27.8%
[31]
  growth inhibition (GI): inactive
[32]
  Activity: 50%
[33]
  inhibition of growth at 10 µM: 31.6%
[34]
  inhibition of growth at 10 µM: 32.4%
[35]
  inhibition of growth at 10 µM: 21.2%
[36]
  inhibition of growth at 10 µM: 17.6%
[37]
  inhibition of growth at 10 µM: 56.5%
[38]
  inhibition of growth at 10 µM: 26.3%
[39]
  inhibition of growth at 10 µM: 22.2%
[40]
  inhibition of growth at 10 µM: 55.4%
[41]
  inhibition of growth at 10 µM: 42.7%
[42]
  inhibition of growth at 10 µM: 71%
[43]
  inhibition of growth at 10 µM: 40.3%
[44]
  inhibition of growth at 10 µM: 99.1%
[45]
  inhibition of growth at 10 µM: 25.2%
[46]
  inhibition of growth at 10 µM: 48.5%
[47]
  inhibition of growth at 10 µM: 31.8%
[48]
  Activity: 0%
[49]
  inhibition of growth at 10 µM: 39.4%
[50]
  inhibition of growth at 10 µM: 38.1%
[51]
  inhibition of growth at 10 µM: 42.2%
[52]
  inhibition of growth at 10 µM: 39.8%
[53]
  inhibition of growth at 10 µM: 36.3%
[54]
  inhibition of growth at 10 µM: 29.3%
[55]
  inhibition of growth at 10 µM: 32.4%
[56]
  inhibition of growth at 10 µM: 35.5%
[57]
  inhibition of growth at 10 µM: 57.8%
